PHOSPHO1 block – PHOSPHO1 (human) inhibition; Q8TCT1; inhibition, % at 13.3 µM; AID 1565; 290,000 tested, 1.1% active; recombinant PHOSPHO1, absorbance phosphatase assay; in the data active = inhibition above about 60%
Target sequence (Q8TCT1 whole entry, looked up): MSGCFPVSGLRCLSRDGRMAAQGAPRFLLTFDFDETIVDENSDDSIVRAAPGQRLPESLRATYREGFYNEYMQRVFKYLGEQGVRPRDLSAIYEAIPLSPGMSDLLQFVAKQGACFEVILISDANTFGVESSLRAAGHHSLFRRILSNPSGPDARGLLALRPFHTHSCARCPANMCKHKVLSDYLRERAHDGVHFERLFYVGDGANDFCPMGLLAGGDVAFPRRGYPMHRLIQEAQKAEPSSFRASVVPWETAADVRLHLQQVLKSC
IMP-1 inh – blocks Pseudomonas aeruginosa IMP-1 metallo-beta-lactamase; AID 1556; inhibition, % at 5.6 µM; 290,000 tested, 0.45% active; purified IMP-1, nitrocefin hydrolysis, epi-absorbance fluorescence;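 active = inhibition above the mean plus 3 SD of all compounds in the same screening run, cut at about 4.5% in these data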;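 note: 0% = IMP-1 with DMSO and 100% = DMSO wells lacking enzyme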
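System: purified recombinant IMP-1 beta-lactamase. Medium: Zinc- and detergent-supplemented HEPES buffer, pH 7.1. Compound: one 5.6 µM dose […]. Schedule: 15 min preincubation plus 25 min reaction at 25 °C. Technique: Epi-absorbance fluorescence, 480 nm excitation, 530 nm emission.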
Yeast superoxide – caloric restriction mimetics inhibiting age-related superoxide in yeast; superoxide response (% of plate mean), % at 10 µM; S. cerevisiae aged cells, superoxide DHE fluorescence; stronger effect = lower value; AID 2690; 330,000 tested, 0.18% active;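 active = superoxide response under a set limit, about three screen SD below normal, cut at about 65% in these data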;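 note: yeast aged for seven days with compound at 30 °C before DHE staining; 100% = average MFI of all compound-treated wells on the plate with controls excluded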
PvdQ inh – blocks Pseudomonas aeruginosa PvdQ acylase activity; purified PvdQ acylase, fluorescence plate reader; inhibition, % at 10 µM; 340,000 tested, 0.063% active; AID 488965; in the data active = inhibition above about 30%, passing the limit was not always enough;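 note: 0% = vehicle neutral wells and 100% = reference inhibitor wells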
VIM-2 inhibitor – inhibitors of Pseudomonas aeruginosa VIM-2 metallo-beta-lactamase | purified VIM-2, nitrocefin hydrolysis, epi-absorbance fluorescence | inhibition, % at 5.6 µM | 290,000 tested, 0.89% active | AID 1527;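 active = inhibition above the mean of all tested compounds plus 3 SD, cutoff set per screening run, cut at about 7.5% in these data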;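 note: red hydrolysis product quenches plate fluorescence so inhibitors raise well fluorescence; 0% = enzyme with DMSO and 100% = DMSO without enzyme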
* = called active by the depositor. This is a sample that favours compounds with a hit; in the whole collection about 2.2% have one here.

How did COc1ccc(C(=O)c2cn[nH]c2-c2cc(C)ccc2O)cc1 do in these assays?
PHOSPHO1 block: 24; IMP-1 inh: -2; Yeast superoxide: 114; PvdQ inh: -3; VIM-2 inhibitor: -2

Results for COCC(=O)Oc1c(S(=O)(=O)c2ccc(C)cc2)c(C)nn1-c1ccccc1 ?
PHOSPHO1 block: 18; IMP-1 inh: -2; Yeast superoxide: 112; PvdQ inh: 34*; VIM-2 inhibitor: -1

Results for O=C(CSc1nnc(NC(=O)c2ccccc2F)s1)Nc1ccccc1F ?
PHOSPHO1 block: 43; IMP-1 inh: -4; Yeast superoxide: 94; PvdQ inh: 3; VIM-2 inhibitor: -4

How did CCOC(=O)C1=C(C)Nc2nc(=S)[nH]n2C1c1ccc(Cl)cc1 (stereo not drawn) do in these assays?
PHOSPHO1 block: 97*; IMP-1 inh: -2; PvdQ inh: -10; VIM-2 inhibitor: -5

How did O=C(O)c1ccc(/C=N/n2cc(-c3ccccc3)[nH]c2=S)cc1 do in these assays?
PHOSPHO1 block: 97*; IMP-1 inh: -3; Yeast superoxide: 81; PvdQ inh: -14; VIM-2 inhibitor: -1

How did Cc1ccc2ccc3ccc(C)nc3c2n1 do in these assays?
PHOSPHO1 block: 5; IMP-1 inh: 0; Yeast superoxide: 108; PvdQ inh: -4; VIM-2 inhibitor: 8.6*

How did CCOC1=CC(=O)OC(c2ccccc2)C1 (stereo not drawn) do in these assays?
PvdQ inh: 81*

What do the screens show for `CC(=O)Oc1cc2c(C(C)=O)coc2c2ccccc12`?
PHOSPHO1 block: 0; IMP-1 inh: -3; Yeast superoxide: 118; PvdQ inh: -15; VIM-2 inhibitor: 1

What do the screens show for `O=S(=O)(c1ccccc1)c1nc(-c2ccco2)oc1NCc1cccnc1`?
PHOSPHO1 block: 68*; IMP-1 inh: -3; Yeast superoxide: 104; PvdQ inh: 11; VIM-2 inhibitor: -2

What do the screens show for `CCN(CC)CCNC(=O)CCCCn1c(=S)[nH]c2c([nH]c3ccc(OC)cc32)c1=O`?
PHOSPHO1 block: 95*; IMP-1 inh: 0; Yeast superoxide: 102; PvdQ inh: -14; VIM-2 inhibitor: 5

How did Cc1ccc(-c2nc(NCCCO)c3ccccc3n2)cc1 do in these assays?
IMP-1 inh: 0; Yeast superoxide: 107; PvdQ inh: -16; VIM-2 inhibitor: 1

What do the screens show for `O=C1OC(c2ccccc2)c2ccc3ccccc3c21` (stereo not drawn)?
PHOSPHO1 block: -7; IMP-1 inh: -2; Yeast superoxide: 117; PvdQ inh: -15; VIM-2 inhibitor: 9.5*

Results for Cc1cn(-c2cc(NC(=O)c3ccc(C)c(NC(=O)c4cccc(-c5cn[nH]c(=O)c5)c4)c3)cc(C(F)(F)F)c2)cn1 ?
PHOSPHO1 block: -13; IMP-1 inh: 20*; Yeast superoxide: 100; PvdQ inh: 1; VIM-2 inhibitor: 2

Results for COc1cccc(C2NC(=O)NC(C)=C2C(=O)Nc2ccccc2C)c1 (stereo not drawn) ?
PHOSPHO1 block: -11; IMP-1 inh: -2; VIM-2 inhibitor: -3

What do the screens show for `CC(C)(C)N(Cc1ccc2c(c1)OCO2)C(=O)/C=C\S(=O)c1ccccc1` (stereo not drawn)?
PvdQ inh: -3

How did CN(CC(=O)Nc1ccc(Cl)cc1F)C1=NS(=O)(=O)c2ccccc21 do in these assays?
Yeast superoxide: 119; PvdQ inh: -12

What do the screens show for `CC1Cc2nc(SCC(=O)N3CCN(c4ccccc4)CC3)n(CCc3ccccc3)c(=O)c2S1` (stereo not drawn)?
PHOSPHO1 block: 10; IMP-1 inh: -3; Yeast superoxide: 96; PvdQ inh: 0; VIM-2 inhibitor: -2

Results for COc1ccc(-n2c(SC3CCOC3=O)nc3ccccc3c2=O)cc1Cl (stereo not drawn) ?
PHOSPHO1 block: 28; IMP-1 inh: -2; Yeast superoxide: 89; PvdQ inh: -11; VIM-2 inhibitor: -3

How did O=C(Cc1cccs1)NNC(=S)NC(=O)c1ccccc1 do in these assays?
PHOSPHO1 block: 6; IMP-1 inh: -3; Yeast superoxide: 125; PvdQ inh: 2; VIM-2 inhibitor: -5

What do the screens show for `Nc1c(/C=C2/C=CC(=O)C(O)=C2)c(=O)nc2sc(CC(=O)N3CCCCC3)nn12`?
PHOSPHO1 block: -2; IMP-1 inh: -6; Yeast superoxide: 111; PvdQ inh: -4; VIM-2 inhibitor: 11*

Results for COC(=O)c1ccc(N)cc1O ?
PHOSPHO1 block: 6; IMP-1 inh: -5; Yeast superoxide: 88; PvdQ inh: 6; VIM-2 inhibitor: -2

How did Cc1[nH]n(-c2ccccc2)c(=O)c1C=Nc1cccc2cccnc12 do in these assays?
PHOSPHO1 block: -17; IMP-1 inh: 0; Yeast superoxide: 104; PvdQ inh: 9; VIM-2 inhibitor: 1

Results for O=[N+]([O-])c1c(NCCCO)cc(Sc2nc3ccccc3s2)c2nonc12 ?
PHOSPHO1 block: -100; IMP-1 inh: -4; Yeast superoxide: 104; PvdQ inh: -14; VIM-2 inhibitor: 0

Results for CC(C)(C)c1ccc(C(=O)Nc2cccc([N+](=O)[O-])c2)cc1 ?
PHOSPHO1 block: -3; IMP-1 inh: -2; Yeast superoxide: 80; PvdQ inh: -17; VIM-2 inhibitor: -3

What do the screens show for `CN(C)c1nc(N)nc(Cn2ccnc2)n1`?
PHOSPHO1 block: -25; IMP-1 inh: -3; Yeast superoxide: 104; PvdQ inh: -19; VIM-2 inhibitor: 8.8*

Results for Cc1nc(NC(=O)CCN2C(=O)C3CC=CCC3C2=O)sc1C (stereo not drawn) ?
PHOSPHO1 block: 61*; IMP-1 inh: -4; Yeast superoxide: 91; PvdQ inh: -10; VIM-2 inhibitor: -4

What do the screens show for `C=CCn1c(CC(=O)Nc2ccc(C)cc2C)nnc1SCC(=O)N1CCOCC1`?
PHOSPHO1 block: 3; IMP-1 inh: -3; Yeast superoxide: 106; PvdQ inh: -14; VIM-2 inhibitor: -2

What do the screens show for `COc1ccc2[nH]c(=S)[nH]c2c1`?
PHOSPHO1 block: 92*; IMP-1 inh: -4; Yeast superoxide: 120; PvdQ inh: -10; VIM-2 inhibitor: -6

How did COc1ccc(CNC(=O)c2ccc(N3CCC4(CC3)CC(c3ccc(Cl)cc3)=NO4)c(N)c2)cc1 do in these assays?
Yeast superoxide: 101

What do the screens show for `CCc1cc(C(=O)NCC(C)(C)N2CCOCC2)sc1C`?
Yeast superoxide: 101; PvdQ inh: -11

How did Nc1c(C(=O)N2CCCCC2)sc(=S)n1-c1ccccc1 do in these assays?
PHOSPHO1 block: 86*; IMP-1 inh: -2; Yeast superoxide: 98; PvdQ inh: -19; VIM-2 inhibitor: -3

What do the screens show for `Cc1nn(C)c(-c2n[nH]c(=S)n2-c2ccccc2)c1Cl`?
PHOSPHO1 block: 14; IMP-1 inh: -2; Yeast superoxide: 102; PvdQ inh: -18; VIM-2 inhibitor: 4

Screening data: PubChem BioAssay, several laboratories
